Assay results reported in publication PMC5808564 (ChemMedChem, 2017).
“And” between values parts separate entries of the source, which are not always exact repeats. Identical values can stand only once. Like-named read-outs stand apart in the source and are kept apart here.

How the values were obtained:
[1] = biological target: recombinant T. brucei hexokinase 1 (rTbHK1) (Trypanosoma brucei, UniProt Q38C42); test: biochemical; assay type: biochemical
[2] = tested on: T. brucei bloodstream form (BSF) parasites (cell line 90-13, a 427 strain); test: microbe, parasite or virus in culture; assay type: cell-based, Trypanosoma brucei; conditions: for % T. brucei BSF growth inhibition (10 μM): 10 μM compound; for % T. brucei BSF growth inhibition (10 μM) / inhibition at 10 µM: BLD = below level of detection; for T. brucei BSF potency (LD50 ± SEM): 3-day growth, n ≥ 3; for inhibition at 10 µM: Trypanosoma brucei, A-427, read-out: % T. brucei BSF growth inhibition (10 μM), 10 μM compound
[3] = biological target: T1, human HK 4 (human glucokinase, hGlk) (Homo sapiens, UniProt P35557); test: Specificity assay against human glucokinase; assay type: biochemical; conditions: for % hGlk inhibition (10 μM): 10 μM compound, BLD = below level of detection; for inhibition at 10 µM: read-out: % hGlk inhibition (10 μM)
T1 sequence (P35557 1-465): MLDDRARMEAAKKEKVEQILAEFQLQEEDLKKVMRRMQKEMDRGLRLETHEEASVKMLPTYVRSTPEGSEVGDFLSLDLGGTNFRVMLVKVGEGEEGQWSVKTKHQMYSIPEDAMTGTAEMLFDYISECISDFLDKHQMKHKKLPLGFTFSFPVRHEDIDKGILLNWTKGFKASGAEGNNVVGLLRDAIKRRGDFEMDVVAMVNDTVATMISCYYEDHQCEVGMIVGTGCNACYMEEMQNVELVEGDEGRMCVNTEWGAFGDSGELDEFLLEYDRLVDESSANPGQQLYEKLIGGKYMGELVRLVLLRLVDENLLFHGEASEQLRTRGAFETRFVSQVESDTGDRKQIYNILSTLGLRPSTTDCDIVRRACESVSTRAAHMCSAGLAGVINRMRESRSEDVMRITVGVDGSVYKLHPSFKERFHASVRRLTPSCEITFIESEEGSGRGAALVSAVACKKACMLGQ
Procedure, shortened: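 Uses human hexokinase 4 (glucokinase; GenBank BC001890). Activity is read through a coupled reaction in which glucose-6-phosphate dehydrogenase converts the glucose-6-phosphate formed to 6-phosphogluconate. The coincident NADPH formation is followed at 340 nm.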

IMR-90 human cells = test: Human cell line toxicity testing; assay type: cell-based
[4] = read-out: rTbHK1 potency (IC50 ± SEM), average of n ≥ 3 experiments
[5] = read-out: IMR90 toxicity (EC50), IMR-90 cells, 44-46 h
[6] = Homo sapiens, IMR-90, read-out: IMR90 toxicity (EC50)

| Compound | IC50 [1, 4] [µM] | % T. brucei BSF growth inhibition (10 μM) [2] | T. brucei BSF potency (LD50 ± SEM) [2] | % hGlk inhibition (10 μM) [3] | EC50 (IMR-90 human cells; [5]) [µM] | IC50 [1] [µM] | inhibition at 10 µM [2] [%] | inhibition at 10 µM [3] [%] | EC50 (IMR-90 human cells; [6]) [µM] | rTbHK1 enzymatic potency (in words) [1] | activity on whole T. brucei BSF parasites (in words) [2] |
| --- | --- | --- | --- | --- | --- | --- | --- | --- | --- | --- | --- |
| COc1ccc(-c2cc(C(=O)O)c(NC(=O)c3ccc(C(C)(C)C)cc3)cc2Cl)cc1 [Compound 4i] | 1.72 ± 0.09 | 82.5 ± 7.1% | 3.1 ± 0.2 µM | 22.2 ± 1.6% | > 25 | – | – | – | – | – | – |
| CC(C)(C)c1ccc(C(=O)Nc2cc(Cl)c(-c3cccc(F)c3)cc2C(=O)O)cc1 [Compound 4o] | 4.6 ± 0.32 | 93.7 ± 2.6% | 1.8 ± 0.3 µM | 16.1 ± 8.7% | > 25 | – | – | – | – | – | – |
| CC(C)(C)c1ccc(C(=O)Nc2cc(Cl)c(-c3ccco3)cc2C(=O)O)cc1 [Compound 4w] | – | – | – | – | – | 0.42 ± 0.02 | 59 ± 8.2 | 10.4 ± 2.1 | > 25 | – | – |
| CC(C)(C)c1ccc(C(=O)Nc2cc(Cl)c(-c3cccc(Cl)c3)cc2C(=O)O)cc1 [Compound 4q] | – | – | – | – | – | 2.7 ± 0.05 | 90.7 ± 1.8 | 30.9 ± 3.5 | > 25 | – | – |
| CC(C)(C)c1ccc(C(=O)Nc2cc(Cl)c(-n3ccnc3)cc2C(=O)O)cc1 [Compound 4dd] | > 10 | 16.4 ± 13.3% | – | 1.7 ± 3.2% | > 25 | – | – | – | – | – | – |
| CC(C)(C)c1ccc(C(=O)Nc2cc(Cl)c(-c3ccc4c(c3)OCO4)cc2C(=O)O)cc1 [Compound 4z] | 3.9 ± 0.1 | 89.8 ± 1.1% | 3.0 ± 0.3 µM | 23.9 ± 2.5% | > 25 | – | – | – | – | – | – |
| Cc1cc(C(=O)O)c(NC(=O)c2ccc(C(C)(C)C)cc2)cc1Cl [Compound 4c, 2-(4-tert-Butylbenzamido)-4-chloro-5-methylbenzoic acid] | – | – | – | – | – | 2.7 ± 0.18 | 97.5 ± 0.6 | 12.5 ± 4.8 | > 25 | – | – |
| CCc1cc(C(=O)O)c(NC(=O)c2ccc(C(C)(C)C)cc2)cc1Cl [Compound 4d, 2-(4-tert-Butylbenzamido)-4-chloro-5-ethylbenzoic acid] | – | BLD | – | – | – | 7.4 ± 0.15 | – | 0.7 ± 1.4 | > 25 | – | – |
| Cn1nnc(-c2cc(C(=O)O)c(NC(=O)c3ccc(C(C)(C)C)cc3)cc2Cl)n1 [Compound 4ff] | > 10 | BLD | – | 14.0 ± 4.1% | > 25 | – | – | – | – | lacked enzymatic potency | failed to inhibit BSF parasite growth |
| CC(C)(C)c1ccc(C(=O)Nc2cc(Cl)c(-c3ccoc3)cc2C(=O)O)cc1 [Compound 4x] | 0.51 ± 0.06 | 73.7 ± 3.7% | 4.2 ± 0.4 µM | 3.1 ± 2.8% | > 25 | – | – | – | – | – | – |
| CC(C)(C)c1ccc(C(=O)Nc2cc(Cl)c(-c3ccncc3)cc2C(=O)O)cc1 [Compound 4s] | > 10 | 99.7 ± 1.4% | 3.5 ± 0.6 µM | 15.1 ± 3.2% | > 25 | – | – | – | – | – | – |
| CC(C)(C)c1ccc(C(=O)Nc2cc(Cl)c(-n3cccn3)cc2C(=O)O)cc1 [Compound 4cc] | 2.8 ± 0.2 | 22.5 ± 12.3% | > 10.0 µM | 8.7 ± 4.4% | > 25 | – | – | – | – | – | – |
| COc1ccccc1-c1cc(C(=O)O)c(NC(=O)c2ccc(C(C)(C)C)cc2)cc1Cl [Compound 4k] | 4.6 ± 0.32 | 90.7 ± 0.9% | 2.0 ± 0.2 µM | 18.8 ± 2.4% | > 25 | – | – | – | – | – | – |
| CC(C)(C)c1ccc(C(=O)Nc2cc(Cl)c(C3CC3)cc2C(=O)O)cc1 [Compound 4e] | 6.7 ± 0.38 | 43.4 ± 16.8% | – | BLD | > 25 | – | – | – | – | – | – |
| CC(C)(C)c1ccc(C(=O)Nc2cc(Cl)c(-c3nnn[nH]3)cc2C(=O)O)cc1 [Compound 4ee] | – | BLD | – | – | – | 0.14 ± 0.002 | – | 1.6 ± 0.5 | > 25 | – | – |
| CC(C)(C)c1ccc(C(=O)Nc2cc(Cl)c(-c3ccc4c(c3)OCCO4)cc2C(=O)O)cc1 [Compound 4y] | – | – | – | – | – | 0.6 ± 0.09 | 98 ± 1.2 | 26.6 ± 0.4 | > 25 | – | – |
| CN(C)c1ccc(-c2cc(C(=O)O)c(NC(=O)c3ccc(C(C)(C)C)cc3)cc2Cl)cc1 [Compound 4l] | > 10 | 58.0 ± 4.0% | 6.0 ± 0.2 µM | 27.8 ± 1.7% | > 25 | – | – | – | – | – | – |
| Cc1ccccc1-c1cc(C(=O)O)c(NC(=O)c2ccc(C(C)(C)C)cc2)cc1Cl [Compound 4h] | – | 65.2 ± 0.2% | – | 16.6 ± 2.3% | > 25 | – | – | – | – | – | – |
| CC(C)(C)c1ccc(C(=O)Nc2cc(Cl)c(-c3cccnc3)cc2C(=O)O)cc1 [Compound 4t] | – | 57.7 ± 14.2% | – | 16.7 ± 1.2% | > 25 | – | – | – | – | – | – |
| COc1cccc(-c2cc(C(=O)O)c(NC(=O)c3ccc(C(C)(C)C)cc3)cc2Cl)c1 [Compound 4j] | 0.88 ± 0.01 | 92.2 ± 2.9% | 1.5 µM and 1.5 ± 0.3 µM | 13.8 ± 1.9% | > 25 | – | – | – | – | – | – |
| CC(C)(C)c1ccc(C(=O)Nc2cc(Cl)c(-c3ccc(C(=O)O)cc3)cc2C(=O)O)cc1 [Compound 4r] | 3.5 ± 0.33 | 51.0 ± 14.3% | – | 3.5 ± 7.1% | > 25 | – | – | – | – | – | – |
| CN(C)c1cccc(-c2cc(C(=O)O)c(NC(=O)c3ccc(C(C)(C)C)cc3)cc2Cl)c1 [Compound 4m] | – | – | – | – | – | 4 ± 0.32 | 82.8 ± 0.2 | 43.7 ± 4.1 | > 25 | – | – |
| CC(C)(C)c1ccc(C(=O)Nc2cc(Cl)c(-c3ccsc3)cc2C(=O)O)cc1 [Compound 4v] | – | – | – | – | – | 0.33 ± 0.03 | 68.5 ± 2.1 | 24.8 ± 1 | > 25 | – | – |
| CC(C)(C)c1ccc(C(=O)Nc2cc(Cl)c(-n3cccc3)cc2C(=O)O)cc1 [Compound 4aa] | 3 ± 0.2 | 73.6 ± 1.0% | 6.9 ± 2.1 µM | 15.8 ± 3.0% | > 25 | – | – | – | – | – | – |
| CC(C)(C)c1ccc(C(=O)Nc2cc(Cl)c(-c3ccc(F)cc3)cc2C(=O)O)cc1 [Compound 4n] | 2.44 ± 0.08 | 76.7 ± 10.4% | 3.1 ± 0.7 µM | 15.1 ± 2.6% | > 25 | – | – | – | – | – | – |
| Cc1ccc(-c2cc(C(=O)O)c(NC(=O)c3ccc(C(C)(C)C)cc3)cc2Cl)cc1 [Compound 4g] | 2.78 ± 0.03 | 81.4 ± 5.6% | 3.2 ± 1.6 µM | 15.7 ± 3.0% | > 25 | – | – | – | – | – | – |
